Screening results from PubChem.
hERG protect: hERG rescue from dofetilide block, primary screen, cell-based, CHO-hERG, FluxOR thallium flux, dofetilide IC70; dofetilide IC70 present; activation (rescue from dofetilide block), less the hit threshold, % at 10 µM; hit rate 0.51% among 310,000;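 active means activation above the mean of controls blocked by dofetilide plus 5 SD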;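 further: thallium influx through hERG after potassium depolarization seen as dye fluorescence rise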
KCNK3 block: human KCNK3 channel inhibitors, primary screen, CHO cells, FluxOR thallium flux, B-score | Potassium channel subfamily K member 3 (Homo sapiens), O14649 | FluxOR fluorescence; stronger effect = lower value | B-score at 10 µM | hit rate 0.84% among 340,000 | AID 602410, 2012;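 active means B-score under library mean minus 4 SD, starting fluorescence ratio at most library mean plus 5 SD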;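 further: more negative B-score means stronger inhibition of thallium flux through KCNK3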
KCNQ1 block: inhibitors of human KCNQ1 channel, primary screen, cell-based, thallium flux, high-throughput; hit rate 1.3% among 310,000; CHO-K1 KCNQ1, FluxOR thallium flux fluorescence; stronger effect = higher value; AID 2642, 2010; Potassium voltage-gated channel subfamily KQT member 1 (Homo sapiens), P51787; B-score at 10 µM;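 active means compounds whose thallium flux B-score, printed positive for inhibition, exceeds three library SD while starting fluorescence stays within three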;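 further: channel opened by potassium depolarization with thallium stimulus after 20 min compound exposure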
Kir21 inh: inhibitors of mouse Kir2.1 inward-rectifier potassium channel; Inward rectifier potassium channel 2 (Mus musculus), P35561; HEK293-Kir2.1, FluxOR thallium flux fluorescence; stronger effect = lower value; B-score at 10 µM; hit rate 0.85% among 310,000; AID 1672, 2009;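 active means fluorescence ratio B-score at or below minus 3 SD of library scores, with starting-brightness B-score within 2 SD, cut at about -4.2 in these data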;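 further: channel flux triggered by added potassium and thallium sulfate stimulus; B-score of peak minus minimum fluorescence over baseline after thallium stimulus; more negative B-score means stronger Kir2.1 block with less thallium influx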
Target sequence (P35561 whole entry, looked up): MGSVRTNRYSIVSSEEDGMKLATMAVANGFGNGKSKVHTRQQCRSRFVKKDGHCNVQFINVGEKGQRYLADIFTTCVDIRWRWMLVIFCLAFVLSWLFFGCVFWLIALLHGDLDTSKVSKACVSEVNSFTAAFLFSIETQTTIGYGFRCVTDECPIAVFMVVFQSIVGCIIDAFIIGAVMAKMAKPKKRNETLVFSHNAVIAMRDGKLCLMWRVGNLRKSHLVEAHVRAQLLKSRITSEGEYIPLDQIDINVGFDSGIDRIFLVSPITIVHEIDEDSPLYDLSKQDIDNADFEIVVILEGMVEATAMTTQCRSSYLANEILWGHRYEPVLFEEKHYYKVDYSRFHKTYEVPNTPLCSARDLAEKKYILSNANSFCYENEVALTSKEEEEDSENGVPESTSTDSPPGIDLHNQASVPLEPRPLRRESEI
KCNK9 inh: KCNK9 potassium channel inhibitors, primary screen, HEK293 cells, thallium flux. Potassium channel subfamily K member 9 (Homo sapiens), Q9NPC2. FluxOR thallium flux fluorescence; stronger effect = lower value. B-score at 10 µM. hit rate 1.2% among 310,000. AID 488922, 2010;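 active means ratio B-score over 3 SD below the library mean, with starting fluorescence within 5 SD of its mean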;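 further: negative B-score means less thallium flux so channel inhibition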
KCNQ1 act: potentiators or activators of KCNQ1 channel, primary screen, cell-based, thallium flux, high-throughput | CHO-K1 KCNQ1, thallium flux FluxOR fluorescence; stronger effect = higher value | AID 2648, 2010 | hit rate 0.35% among 310,000 | B-score at 10 µM;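 active means fluorescence ratio B-score, a plate-corrected score, at least three library SD, with initial intensity B-score within 5 SD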
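Assay system: CHO-K1 cells stably expressing KCNQ1; Medium: assay buffer with matched DMSO; Also added: K+/Tl+ depolarizing stimulus; Dosing: single dose; Timing: dye 90 min, compound 20 min, room temperature; Measured by: kinetic FluxOR thallium fluorescence, 10-s 1-Hz baseline, 110-s post-stimulus read; Read-out: peak-minus-minimum fluorescence over initial fluorescence, negative-control normalized, B-scored.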
KCNK3 confirm: retest of human KCNK3 channel inhibitors, confirmation, CHO cells, FluxOR thallium flux, triplicate. shares compounds with KCNK3 block. hit rate 99% among 2,400. ratio percent of control, % at 10 µM. FluxOR fluorescence; 0% buffer, 100% carvedilol maximal block;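 active means ratio percent of control, averaged over triplicates, above buffer control mean plus 5 SD, cut at about 64% in these data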;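 further: ratio is the fluorescence rise from min to max over baseline after thallium stimulus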
KCNK3 noninduced: thallium flux inhibition in non-induced cells, primary screen, counter-screen for KCNK3 inhibitor project, cell-based, non-induced KCNK3 line, FluxOR thallium, triplicate. shares compounds with KCNK3 block. non-induced KCNK3 parental cells; stronger effect = lower value. thallium flux ratio (lower = more inhibition) at 10 µM. hit rate 40% among 2,400. AID 651747, 2012;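 active means thallium flux ratio, averaged over three wells, more than 5 SD below the buffer control mean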;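 further: host cells are CHO cells without KCNK3 induction; ratio is peak minus trough fluorescence over baseline then normalized to buffer controls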
The depositor's hits bear a star. Most compounds without a hit are left out; they make up all but 3.7% or so of the library.

How did Cc1ccc(OCn2c(=O)sc3ccccc32)cc1 do in these assays?
hERG protect: -9; KCNK3 block: -11*; KCNQ1 block: inactive; Kir21 inh: 1.6; KCNK9 inh: inactive; KCNQ1 act: inactive; KCNK3 confirm: 112*; KCNK3 noninduced: inactive

Results for Cc1cc(NC(=O)CSc2nc3c([nH]c4ccccc43)c(=O)n2-c2cccc(C(F)(F)F)c2)no1 ?
hERG protect: -7; KCNK3 block: -11*; KCNQ1 block: inactive; Kir21 inh: -0.67; KCNK9 inh: inactive; KCNQ1 act: inactive; KCNK3 confirm: 92*; KCNK3 noninduced: inactive

Results for CCc1ccc2c(CN3CCc4ccccc43)cc(=O)oc2c1 ?
hERG protect: -8; KCNK3 block: -13*; KCNQ1 block: inactive; Kir21 inh: -0.32; KCNK9 inh: inactive; KCNQ1 act: inactive; KCNK3 confirm: 83*; KCNK3 noninduced: inactive

What do the screens show for `C=CCn1c(=O)c(C(=O)NCc2ccccc2Cl)c(O)c2ccccc21`?
hERG protect: -8; KCNK3 block: inactive; KCNQ1 block: inactive; Kir21 inh: -0.83; KCNK9 inh: inactive; KCNQ1 act: inactive

What do the screens show for `CCCCC(=O)Nc1cccc(-c2nnc(-c3ccccc3)o2)c1`?
hERG protect: -25; KCNK3 block: inactive; KCNQ1 block: inactive; Kir21 inh: -0.61; KCNK9 inh: -6.7*; KCNQ1 act: inactive; KCNK3 confirm: 123*; KCNK3 noninduced: inactive

What do the screens show for `CCCC(=O)N(CCN(Cc1ccccc1)C(=O)CCC)Cc1ccccc1`?
hERG protect: -12; KCNK3 block: inactive; KCNQ1 block: inactive; Kir21 inh: -2.1; KCNK9 inh: inactive; KCNQ1 act: inactive

What do the screens show for `COc1cccc(OCCn2cc(C(C)=O)c3ccccc32)c1`?
hERG protect: -13; KCNK3 block: -9.2*; KCNQ1 block: inactive; Kir21 inh: -2.5; KCNK9 inh: inactive; KCNQ1 act: inactive; KCNK3 confirm: 124*; KCNK3 noninduced: inactive

Results for COc1cc(C(C(=O)NCc2ccccc2)N(C(=O)c2snc(C(N)=O)c2N)C2CCCC2)cc(OC)c1OC (centres undefined) ?
hERG protect: -7; KCNK3 block: inactive; KCNQ1 block: inactive; Kir21 inh: 1.2; KCNK9 inh: inactive; KCNQ1 act: inactive

What do the screens show for `Cc1c(/C=C(\C#N)C(=O)NCc2ccccc2)cc(C#N)n1C`?
hERG protect: -3; KCNK3 block: inactive; KCNQ1 block: inactive; Kir21 inh: 0.17; KCNK9 inh: inactive; KCNQ1 act: inactive

Results for COC(=O)COc1ccc(Cl)cc1C1Nc2ccccc2C(=O)N1c1ccc(OC)cc1 (centres undefined) ?
hERG protect: -7; KCNK3 block: inactive; KCNQ1 block: inactive; Kir21 inh: 3.1; KCNK9 inh: -8*; KCNQ1 act: inactive; KCNK3 confirm: 122*; KCNK3 noninduced: 0.16*

Results for CN(C)CCCN(C(=O)c1cc(-c2cccs2)nc2ccccc12)c1nc2ccc(F)cc2s1 ?
hERG protect: -26; KCNK3 block: inactive; KCNQ1 block: inactive; Kir21 inh: -0.42; KCNK9 inh: inactive; KCNQ1 act: inactive

How did O=c1cc(CN2CCN(CCO)CC2)c2cc3c(cc2o1)CCC3 do in these assays?
hERG protect: -13; KCNK3 block: inactive; KCNQ1 block: inactive; Kir21 inh: -1.3; KCNK9 inh: inactive; KCNQ1 act: inactive
